Rows were chosen to be rich in hits. Some 2.3% of all compounds tested hit in one or more screens of this group.
LMPTP inh – LMPTP (human) inhibition | P24666 | recombinant LMPTP-A, OMFP fluorogenic substrate, fluorescence intensity | inhibition, % at 20 µM | hit rate 0.22% among 360,000;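 active = compounds that cut the enzyme signal by at least half of the control window in the single-dose screen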;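 also: plate controls were DMSO wells with enzyme plus substrate for no effect and substrate without enzyme for full effect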
Target sequence (P24666 whole entry, looked up): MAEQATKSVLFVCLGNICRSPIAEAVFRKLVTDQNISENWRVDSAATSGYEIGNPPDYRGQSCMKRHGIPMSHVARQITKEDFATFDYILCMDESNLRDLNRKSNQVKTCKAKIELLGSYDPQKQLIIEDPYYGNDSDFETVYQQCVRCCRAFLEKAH
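Material: LMPTP-A; amount: 0.625 nM enzyme; doses: single 20 µM dose; times: reaction 50 min, room temperature, dark; technique: fluorescence intensity of OMFP turnover product; benchmarks: no-enzyme and uninhibited controls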
DNMT1 block – blocks human DNA methyltransferase DNMT1. P26358. DNMT1 molecular beacon, Hinp1I cleavage, fluorescence. inhibition (reported as % activation of signal), % at 10 µM. hit rate 0.83% among 360,000. AID 588458; in the data active = inhibition above about 50%
NadD block – inhibitors of Staphylococcus aureus NadD; purified NadD enzyme, colorimetric absorbance read-out; inhibition, % at 20 µM; hit rate 0.78% among 360,000; in the data active = inhibition above about 26%
Scp-1 inhibitor – Scp-1 (human) phosphatase inhibition; Q9GZU7; Recombinant Scp1, phosphopeptide, malachite green phosphate absorbance; hit rate 0.88% among 340,000; inhibition, % at 20 µM;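 active = inhibition above about 50% at 20 µM, limit read from the data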;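 also: plate controls were DMSO wells with enzyme for no effect and wells lacking enzyme for full effect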
Target sequence (Q9GZU7 76-261 limits assumed): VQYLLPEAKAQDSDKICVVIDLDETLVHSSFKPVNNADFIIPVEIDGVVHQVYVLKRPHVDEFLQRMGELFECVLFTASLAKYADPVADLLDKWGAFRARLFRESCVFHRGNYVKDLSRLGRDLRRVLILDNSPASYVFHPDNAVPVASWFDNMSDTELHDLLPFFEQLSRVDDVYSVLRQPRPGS
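System: SCP-1 catalytic domain; Reagent: Phospho 17-mer peptide substrate; Doses: one concentration, 20 µM, with 1.0% DMSO; Incubation: 45 min room-temperature reaction, 5 min colour, 30 min stabiliser; Signal: Phosphate-binding colour reagent, absorbance read at 630 nm.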
STEP block – STEP (human) phosphatase inhibition; P54829; recombinant STEP, OMFP fluorogenic substrate, fluorescence; inhibition, % at 20 µM; hit rate 0.25% among 360,000; AID 588621;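 active = inhibition at 20 µM, scaled per plate between control wells, above about 37%, limit read from the data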;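 also: 0% = DMSO with enzyme and substrate and 100% = substrate only without enzyme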
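Assay system: isolated STEP enzyme. Buffer or medium: pH 6.0 Bis-Tris with DTT and Tween 20. Also added: fluorogenic phosphatase substrate OMFP at 25 µM final. Dosing: 20 µM, 1% DMSO. Timing: 20 min reaction, room temperature, in the dark. Measured by: fluorescence intensity, excitation 480 nm, emission 540 nm. Evaluation: normalized % inhibition.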
SUMO1-SIM PPI – SUMO1-SIM interaction modulation | P63165 | SUMO1 binding to a labelled peptide, TR-FRET, 1 h | inhibition, % at 20 µM | hit rate 0.33% among 360,000; in the data active = inhibition above about 37%
Target sequence (P63165 whole entry, looked up): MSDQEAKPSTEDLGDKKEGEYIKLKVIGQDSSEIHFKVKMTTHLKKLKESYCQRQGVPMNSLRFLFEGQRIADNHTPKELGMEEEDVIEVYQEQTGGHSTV
* hit, by the source's call.

What do the screens show for `Cc1ccccc1NC(=O)COC(=O)c1cccnc1`?
LMPTP inh: 0; DNMT1 block: -2; NadD block: -1; Scp-1 inhibitor: -1; STEP block: -1; SUMO1-SIM PPI: 1

How did CCCCCCC(=O)Nc1nc(C)c(-c2csc(Nc3cc(OC)ccc3OC)n2)s1 do in these assays?
LMPTP inh: 2; DNMT1 block: -32; NadD block: 29; Scp-1 inhibitor: 8; STEP block: -1; SUMO1-SIM PPI: 70*

What do the screens show for `CC(C)Cn1c(N)c(C(=O)COC(=O)c2cc(-c3ccccc3)nc3ccccc23)c(=O)n(C)c1=O`?
LMPTP inh: 5; DNMT1 block: -16; NadD block: 16; Scp-1 inhibitor: 4; STEP block: 0; SUMO1-SIM PPI: -29

Results for CC(C)C[C@H]1CNC(=O)C(=O)N1C[C@H](Cc1ccc(O)cc1)NC(=O)CC12CC3CC(CC(C3)C1)C2 ?
LMPTP inh: -1; NadD block: 9; SUMO1-SIM PPI: 3

What do the screens show for `Cc1ccccc1-n1nc2c(c1NC(=O)/C=C\c1ccc3c(c1)OCO3)CSC2`?
LMPTP inh: 3; DNMT1 block: -4; NadD block: 28; Scp-1 inhibitor: -16; STEP block: 1; SUMO1-SIM PPI: -1

What do the screens show for `COc1ccc(-c2csc(NC(=S)NC(=O)c3cccs3)n2)cc1OC`?
LMPTP inh: 4; DNMT1 block: -27; NadD block: 8; Scp-1 inhibitor: -8; STEP block: 2; SUMO1-SIM PPI: 44*

What do the screens show for `CSCCOC(=O)c1[nH]c2c(c1C)C(=O)CC(c1ccco1)C2` (centres undefined)?
LMPTP inh: 22; DNMT1 block: 29; NadD block: -2; Scp-1 inhibitor: 75*; STEP block: 0; SUMO1-SIM PPI: 4

What do the screens show for `Cn1cnnc1SCC(=O)Nc1ccc(OCc2ccccc2)cc1`?
LMPTP inh: 2; DNMT1 block: -10; NadD block: -6; Scp-1 inhibitor: -4; STEP block: 1; SUMO1-SIM PPI: 67*

How did COc1ccc(Cl)cc1NC(=O)CN(C)C(=O)CCSc1ccc(C)cc1 do in these assays?
LMPTP inh: 3; DNMT1 block: -5; NadD block: -7; Scp-1 inhibitor: -8; STEP block: 2; SUMO1-SIM PPI: -2

What do the screens show for `Cc1cccc(NC(=O)CSc2ccc(-c3ccco3)nn2)c1`?
LMPTP inh: 0; DNMT1 block: -11; NadD block: 2; Scp-1 inhibitor: -4; STEP block: -1; SUMO1-SIM PPI: -5

How did CC1(C(=O)Nc2ccc3[nH]ncc3c2)CCN1C(=O)C/C=C/c1ccccc1 (centres undefined) do in these assays?
LMPTP inh: -1; DNMT1 block: -2; NadD block: 3; STEP block: 0; SUMO1-SIM PPI: 2

Results for Cc1cc(N2CCCC2)nc(-c2ccccc2O)n1 ?
LMPTP inh: 1; DNMT1 block: 0; NadD block: -2; Scp-1 inhibitor: -13; STEP block: 6; SUMO1-SIM PPI: 69*

What do the screens show for `N#Cc1c(NC(=O)/C=C/C(=O)O)sc2c1CCN(Cc1ccccc1)C2`?
LMPTP inh: 47*; DNMT1 block: 37; NadD block: 14; Scp-1 inhibitor: 68*; STEP block: 2; SUMO1-SIM PPI: 10

What do the screens show for `CCOC(=O)c1sc(NC(=O)c2ccc(OC)cc2)nc1C`?
LMPTP inh: 1; DNMT1 block: 0; NadD block: 3; Scp-1 inhibitor: -2; STEP block: 0; SUMO1-SIM PPI: 55*

What do the screens show for `COc1cccc(/C=N/NC(=O)CCn2c3ccccc3c3ccccc32)c1`?
LMPTP inh: 2; DNMT1 block: 0; NadD block: -2; STEP block: 1; SUMO1-SIM PPI: -1

What do the screens show for `O=C(COc1c(Br)cc(Br)c2cccnc12)Nc1ccccc1F`?
LMPTP inh: 9; DNMT1 block: 33; NadD block: 8; Scp-1 inhibitor: -11; STEP block: 3; SUMO1-SIM PPI: 47*

What do the screens show for `Nc1ccc(OCCCc2c(N)nc(N)nc2N)cc1`?
LMPTP inh: 87*; DNMT1 block: 29; NadD block: 44*; Scp-1 inhibitor: -11; STEP block: 3; SUMO1-SIM PPI: 31

High-throughput results: PubChem BioAssay, Sanford-Burnham Center for Chemical Genomics
